Reference: ChEMBL document CHEMBL4038284, “Synthesis of novel quinoline-based 4,5-dihydro-1H-pyrazoles as potential anticancer, antifungal, antibacterial and antiprotozoal agents” (Eur J Med Chem, 2017)
Converted amounts (≈) assume the structure as drawn.

Experiments:
[1] = system: Cryptococcus neoformans; assay: Growth inhibition of Cryptococcus neoformans ATCC 32264 at 3.4 ug/ml incubated for 48 hrs under dark condition by broth microdilution method relative to control; format: functional; conditions: ATCC 32264, 48 h, read-out: GI
[2] = system: Staphylococcus aureus; assay: Antibacterial activity against methicillin-resistant Staphylococcus aureus ATCC 43300 after 24 hrs by resazurin dye based microdilution assay; format: functional; conditions: ATCC 43300, 24 h
Summary of the method: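 Broth microdilution in Mueller Hinton broth, inoculum 5 × 10^5 – 8 × 10^5. Compound stocks diluted in MHB with 5% DMSO and 0.1% Tween 80. Incubation 24 h at 35-37 °C. MIC is the lowest concentration with visible growth inhibition and/or by resazurin (1 mg/mL) read-out. Gentamicin as control. Run in duplicate, replicated at least three times.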

[3] = system: Staphylococcus aureus; assay: Antibacterial activity against vancomycin-intermediate Staphylococcus aureus after 24 hrs by resazurin dye based microdilution assay; format: functional
Summary of the method: (§1)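 MIC taken as the lowest concentration giving visible inhibition and/or by resazurin (1 mg/mL). Gentamicin was the control. Run in duplicate, repeated at least three times.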

[4] = system: Candida albicans; assay: Growth inhibition of Candida albicans ATCC 10231 at 15.62 ug/ml incubated for 48 hrs under dark condition by broth microdilution method relative to control; format: functional; conditions: ATCC 10231, 48 h, read-out: GI
Summary of the method: (§2)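 CLSI M27-A3 broth microdilution in RPMI-1640, DMSO ≤1%. Inoculum 1-5 × 10^3 CFU/mL. Incubated 48 h at 30 °C, dark. % inhibition = 100 − (OD405 test − sterility control)/(OD405 growth control − sterility control), with growth and sterility control wells. Triplicate.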

[5] = system: Cryptococcus neoformans; assay: Growth inhibition of Cryptococcus neoformans ATCC 32264 at 15.62 ug/ml incubated for 48 hrs under dark condition by broth microdilution method relative to control; format: functional; conditions: ATCC 32264, 48 h, read-out: GI; summary of the method: as §2
[6] = system: Candida albicans; assay: Antifungal activity against Candida albicans ATCC 10231 incubated for 48 hrs under dark condition by broth microdilution method; format: functional; conditions: ATCC 10231, 48 h
Summary of the method: (§3)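 CLSI M27-A3 broth microdilution in RPMI-1640, DMSO ≤1%, compounds at 250-0.98 µg/mL final. Inoculum 1-5 × 10^3 CFU/mL. Incubated 48 h at 30 °C in a moist dark chamber, read at OD405. MIC80 and MIC50 taken from % inhibition dose-response curves (mean ± SEM, triplicate). Amphotericin B was the positive control.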

[7] = system: Candida albicans; assay: Growth inhibition of Candida albicans ATCC 10231 at 3.4 ug/ml incubated for 48 hrs under dark condition by broth microdilution method relative to control; format: functional; conditions: ATCC 10231, 48 h, read-out: GI
[8] = system: Cryptococcus neoformans; assay: Growth inhibition of Cryptococcus neoformans ATCC 32264 at 62.5 ug/ml incubated for 48 hrs under dark condition by broth microdilution method relative to control; format: functional; conditions: ATCC 32264, 48 h, read-out: GI; summary of the method: as §2
[9] = system: Cryptococcus neoformans; assay: Antifungal activity against Cryptococcus neoformans ATCC 32264 incubated for 48 hrs under dark condition by broth microdilution method; format: functional; conditions: ATCC 32264, 48 h; summary of the method: as §3
[10] = system: Cryptococcus neoformans; assay: Growth inhibition of Cryptococcus neoformans ATCC 32264 at 31.25 ug/ml incubated for 48 hrs under dark condition by broth microdilution method relative to control; format: functional; conditions: ATCC 32264, 48 h, read-out: GI; summary of the method: as §2
[11] = system: U-937; assay: Cytotoxicity against human U937 cells after 72 hrs by MTT assay; format: cell-based; conditions: u-937, 72 h
Summary of the method: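 Exponentially growing U-937 at 1 × 10^5 cells/mL in RPMI-1640 with 10% FBS were exposed to 200, 50, 12.5 and 3.125 µg/mL for 72 h at 37 °C, 5% CO2. MTT for 3 h, stopped with isopropanol/SDS, formazan read at 570 nm, blank-corrected. LC50 by Probit from % viability against untreated cells. Triplicate, at least two independent experiments.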

[12] = system: Candida albicans; assay: Growth inhibition of Candida albicans ATCC 10231 at 125 ug/ml incubated for 48 hrs under dark condition by broth microdilution method relative to control; format: functional; conditions: ATCC 10231, 48 h, read-out: GI; summary of the method: as §2
[13] = system: Candida albicans; assay: Growth inhibition of Candida albicans ATCC 10231 at 31.25 ug/ml incubated for 48 hrs under dark condition by broth microdilution method relative to control; format: functional; conditions: ATCC 10231, 48 h, read-out: GI; summary of the method: as §2
[14] = system: Klebsiella pneumoniae; assay: Antibacterial activity against carbapenemase positive Klebsiella pneumoniae BAA 1705 after 24 hrs by resazurin dye based microdilution assay; format: functional; conditions: BAA 1705, 24 h; summary of the method: as §1
[15] = system: Candida albicans; assay: Growth inhibition of Candida albicans ATCC 10231 at 7.8 ug/ml incubated for 48 hrs under dark condition by broth microdilution method relative to control; format: functional; conditions: ATCC 10231, 48 h, read-out: GI; summary of the method: as §2
[16] = system: Staphylococcus aureus; assay: Antibacterial activity against methicillin-sensitive Staphylococcus aureus ATCC 25923 after 24 hrs by resazurin dye based microdilution assay; format: functional; conditions: ATCC 25923, 24 h; summary of the method: as §1
[17] = system: Leishmania panamensis; assay: Antileshmanial activity against EpiR/GFP fused Leishmania panamensis MHOM/CO/87/UA140 intracellular amastigotes infected in human […] cells after 72 hrs by flow cytometric method; format: functional, cell-based; conditions: MHOM/CO/87/UA140, 72 h
Summary of the method: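 PMA-treated U-937 cells (3 × 10^5 cells/mL) infected with stationary-phase GFP L. panamensis promastigotes (15:1), 3 h at 34 °C, then washed. After 24 h, compounds added at 50, 12.5, 3.125 and 0.78 µg/mL for 72 h at 37 °C. EC50 by Probit; triplicate, two experiments.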

[18] = system: Cryptococcus neoformans; assay: Growth inhibition of Cryptococcus neoformans ATCC 32264 at 250 ug/ml incubated for 48 hrs under dark condition by broth microdilution method relative to control; format: functional; conditions: ATCC 32264, 48 h, read-out: GI; summary of the method: as §2
[19] = system: Klebsiella pneumoniae; assay: Antibacterial activity against ESBL positive Klebsiella pneumoniae ATCC 700603 after 24 hrs by resazurin dye based microdilution assay; format: functional; conditions: Klebsiella pneumoniae, 700603, 24 h; summary of the method: as §1
[20] = system: Candida albicans; assay: Growth inhibition of Candida albicans ATCC 10231 at 250 ug/ml incubated for 48 hrs under dark condition by broth microdilution method relative to control; format: functional; conditions: ATCC 10231, 48 h, read-out: GI; summary of the method: as §2
[21] = system: Candida albicans; assay: Growth inhibition of Candida albicans ATCC 10231 at 62.5 ug/ml incubated for 48 hrs under dark condition by broth microdilution method relative to control; format: functional; conditions: ATCC 10231, 48 h, read-out: GI; summary of the method: as §2
[22] = system: Pseudomonas aeruginosa; assay: Antibacterial activity against Pseudomonas aeruginosa ATCC 27853 after 24 hrs by resazurin dye based microdilution assay; format: functional; conditions: ATCC 27853, 24 h; summary of the method: as §1
[23] = system: Trypanosoma cruzi; assay: Antitrypanosomal activity against Trypanosoma cruzi Tulahuen intracellular amastigote harboring LacZ infected in human U937 cells after 72 hrs by CPRG/Nonidet reagent based spectrophotometric method; format: functional, cell-based; conditions: U-937, 72 h
Summary of the method: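 U-937 cells at 2.5 × 10^5 cells/mL in RPMI-1640 with 10% serum and 0.1 µg/mL PMA were infected with β-galactosidase-transfected Tulahuen epimastigotes at 5 parasites per cell. Infected cells were exposed to 50, 12.5, 3.125 and 0.78 µg/mL for 72 h. CPRG (100 uM) and 0.1% Nonidet P-40 were added for 3 h, read at 570 nm. EC50 by Probit. Triplicate, at least two experiments; benznidazole as reference.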

[24] = system: Neisseria gonorrhoeae; assay: Antibacterial activity against beta lactamase positive Neisseria gonorrhoeae ATCC 31426 by oxidase test; format: functional
Summary of the method: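 Agar dilution MIC on GC agar with 1% isovitalex containing increasing compound concentrations. Plates inoculated with about 1×10^4 CFU (5 µL). MIC is the lowest concentration that inhibited growth, with growth confirmed by oxidase test. Run in duplicate, repeated at least three times.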

[25] = system: Escherichia coli; assay: Antibacterial activity against Escherichia coli ATCC 25922 after 24 hrs by resazurin dye based microdilution assay; format: functional; conditions: ATCC 25922, 24 h; summary of the method: as §1
[26] = system: Cryptococcus neoformans; assay: Growth inhibition of Cryptococcus neoformans ATCC 32264 at 7.8 ug/ml incubated for 48 hrs under dark condition by broth microdilution method relative to control; format: functional; conditions: ATCC 32264, 48 h, read-out: GI; summary of the method: as §2
[27] = system: Plasmodium falciparum; assay: Antiplasmodial activity against chloroquine-sensitive Plasmodium falciparum 3D7 assessed as reduction in parasitic LDH activity after 48 hrs by Malstat reagent based […] method; format: functional; conditions: 3D7, 48 h
Summary of the method: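 Unsynchronized P. falciparum 3D7 at 0.5% parasitemia and 1% hematocrit in RPMI with 3% Albumax II. Exposed to 100, 25, 6.25 and 1.56 µg/mL for 48 h at 37 °C under 90% N2/5% CO2/5% O2. After three freeze-thaw cycles, LDH measured with Malstat and NBT/PES, 1 h in the dark, read at 650 nm. IC50 by Probit; triplicate, ≥2 experiments.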

[28] = system: Cryptococcus neoformans; assay: Growth inhibition of Cryptococcus neoformans ATCC 32264 at 125 ug/ml incubated for 48 hrs under dark condition by broth microdilution method relative to control; format: functional; conditions: ATCC 32264, 48 h, read-out: GI; summary of the method: as §2

For `O=C(/C=C/c1cccc(Nc2ccnc3cc(Cl)ccc23)c1)c1ccc(Br)cc1`, the inhibition of growth at 3.4 µg/mL [1] was 34.9%, the MIC [2] was over 1000 µg/mL and the MIC [3] was over 1000 µg/mL. The inhibition of growth at 15.62 µg/mL [4] was 32%, the inhibition of growth at 15.62 µg/mL [5] was 44.5% and the MIC50 [6] was 250 µg/mL (≈ 539 µM). For the same molecule, the MIC80 [6] was at least 250 µg/mL, the inhibition of growth at 3.4 µg/mL [7] was 15.8% and the inhibition of growth at 62.5 µg/mL [8] was 47.9%. For the same molecule, the MIC50 [9] was 125 µg/mL (≈ 270 µM), the MIC80 [9] was 250 µg/mL (≈ 539 µM) and the inhibition of growth at 31.25 µg/mL [10] was 46.4%. It also gave an LC50 [11] of 0.7 µg/mL (≈ 1.51 µM), an inhibition of growth at 125 µg/mL [12] of 47.7% and an inhibition of growth at 31.25 µg/mL [13] of 28.9%. It also gave an MIC [14] of over 1000 µg/mL, an inhibition of growth at 7.8 µg/mL [15] of 21.1% and an MIC [16] of over 1000 µg/mL. The EC50 [17] was 0.88 µg/mL (≈ 1.9 µM), the inhibition of growth at 250 µg/mL [18] was 100% and the MIC [19] was over 1000 µg/mL. For the same molecule, the inhibition of growth at 250 µg/mL [20] was 58%, the inhibition of growth at 62.5 µg/mL [21] was 35.3% and the MIC [22] was over 1000 µg/mL. For the same molecule, the EC50 [23] was 1.35 µg/mL (≈ 2.91 µM), the MIC [24] was over 1000 µg/mL and the MIC [25] was over 1000 µg/mL. It also gave an inhibition of growth at 7.8 µg/mL [26] of 35.1%, an EC50 [27] of 10.3 µg/mL (≈ 22.3 µM) and an inhibition of growth at 125 µg/mL [28] of 70.6%.

`COc1cc(C2=NN(C(C)=O)C(c3cccc(Nc4ccnc5cc(Cl)ccc45)c3)C2)cc(OC)c1OC` (stereo not given) was tested, and the inhibition of growth at 3.4 µg/mL [1] was 4.02%, the MIC [2] was over 1000 µg/mL and the MIC [3] was over 1000 µg/mL. The inhibition of growth at 15.62 µg/mL [4] was 6.96%, the inhibition of growth at 15.62 µg/mL [5] was 9.86% and the MIC50 [6] was 250 µg/mL (≈ 471 µM). The MIC80 [6] was at least 250 µg/mL, the inhibition of growth at 3.4 µg/mL [7] was 0% and the inhibition of growth at 62.5 µg/mL [8] was 13.3%. For the same molecule, the MIC50 [9] was 250 µg/mL (≈ 471 µM), the MIC80 [9] was at least 250 µg/mL and the inhibition of growth at 31.25 µg/mL [10] was 10.2%. The LC50 [11] was 5.1 µg/mL (≈ 9.6 µM), the inhibition of growth at 125 µg/mL [12] was 37.3% and the inhibition of growth at 31.25 µg/mL [13] was 8.42%. For the same molecule, the MIC [14] was over 1000 µg/mL, the inhibition of growth at 7.8 µg/mL [15] was 1.46% and the MIC [16] was over 1000 µg/mL. It also gave an EC50 [17] of 1.96 µg/mL (≈ 3.69 µM), an inhibition of growth at 250 µg/mL [18] of 53.1% and an MIC [19] of over 1000 µg/mL. It also gave an inhibition of growth at 250 µg/mL [20] of 53.8%, an inhibition of growth at 62.5 µg/mL [21] of 12.8% and an MIC [22] of over 1000 µg/mL. The EC50 [23] was 4.08 µg/mL (≈ 7.68 µM), the MIC [24] was 31.2 µg/mL (≈ 58.8 µM) and the MIC [25] was over 1000 µg/mL. For the same molecule, the inhibition of growth at 7.8 µg/mL [26] was 5.61%, the EC50 [27] was 22.9 µg/mL (≈ 43.2 µM) and the inhibition of growth at 125 µg/mL [28] was 23.1%.
